Reference: ChEMBL document CHEMBL2040727, “Substituted thiazoles VI. Synthesis and antitumor activity of new 2-acetamido- and 2 or 3-propanamido-thiazole analogs” (2012)

What was measured:
Format in all cases: functional
[1] = test system: K562; experiment: Growth inhibition of human K562 cells at 10 uM after 48 hrs by coulter counter analysis; conditions: K562, 48 h, read-out: GI
Method in brief: (§1)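 Single-dose NCI 60-line panel screen of test compounds. Cells grown in RPMI 1640 with 10% FBS. Compounds dissolved in DMSO, then diluted in phosphate buffer saline (final DMSO below 1%). Wells run in duplicate at 6 × 10⁴ cells/ml. Controls held PBS and DMSO at matching dilutions. Incubation 48 h at 37 °C under humidified 5% CO2. Cells diluted tenfold in saline and counted by Coulter counter. Percent growth inhibition taken from mean-graph of treated-cell growth.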

[2] = test system: A549; experiment: Growth inhibition of human A549/ATCC cells at 10 uM after 48 hrs by coulter counter analysis; conditions: A549, 48 h, read-out: GI; method in brief: as §1
[3] = test system: EKVX; experiment: Growth inhibition of human EKVX cells at 10 uM after 48 hrs by coulter counter analysis; conditions: read-out: GI; method in brief: as §1
[4] = test system: HOP-62; experiment: Growth inhibition of human HOP62 cells at 10 uM after 48 hrs by coulter counter analysis; conditions: HOP-62, 48 h, read-out: GI; method in brief: as §1
[5] = test system: HOP-92; experiment: Growth inhibition of human HOP92 cells at 10 uM after 48 hrs by coulter counter analysis; conditions: HOP-92, 48 h, read-out: GI; method in brief: as §1
[6] = test system: NCI-H226; experiment: Growth inhibition of human NCI-H226 cells at 10 uM after 48 hrs by coulter counter analysis; conditions: NCI-H226, 48 h, read-out: GI; method in brief: as §1
[7] = test system: NCI-H460; experiment: Growth inhibition of human NCI-H460 cells at 10 uM after 48 hrs by coulter counter analysis; conditions: NCI-H460, 48 h, read-out: GI; method in brief: as §1
[8] = test system: NCI-H522; experiment: Growth inhibition of human NCI-H522 cells at 10 uM after 48 hrs by coulter counter analysis; conditions: NCI-H522, 48 h, read-out: GI; method in brief: as §1
[9] = test system: HCC 2998; experiment: Growth inhibition of human HCC2998 cells at 10 uM after 48 hrs by coulter counter analysis; conditions: HCC 2998, 48 h, read-out: GI; method in brief: as §1
[10] = test system: HT-29; experiment: Growth inhibition of human HT-29 cells at 10 uM after 48 hrs by coulter counter analysis; conditions: HT-29, 48 h, read-out: GI; method in brief: as §1
[11] = test system: KM12; experiment: Growth inhibition of human KM12 cells at 10 uM after 48 hrs by coulter counter analysis; conditions: KM12, 48 h, read-out: GI; method in brief: as §1
[12] = test system: SF-539; experiment: Growth inhibition of human SF539 cells at 10 uM after 48 hrs by coulter counter analysis; conditions: SF-539, 48 h, read-out: GI; method in brief: as §1
[13] = test system: SNB-19; experiment: Growth inhibition of human SNB19 cells at 10 uM after 48 hrs by coulter counter analysis; conditions: SNB-19, 48 h, read-out: GI; method in brief: as §1
[14] = test system: SNB-75; experiment: Growth inhibition of human SNB75 cells at 10 uM after 48 hrs by coulter counter analysis; conditions: SNB-75, 48 h, read-out: GI
Method in brief: (§2)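 Single-dose screen in the NCI 60 cell line panel. Cells grown in RPMI 1640 with 10% FBS. Compounds dissolved in DMSO and diluted in phosphate buffered saline, final DMSO under 1%. Duplicate wells seeded from culture at 6 × 10⁴ cells/ml. Incubated 48 h at 37 °C, humidified, 5% CO2. Cells diluted tenfold in saline and Coulter-counted. Percent growth inhibition computed against PBS/DMSO controls.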

[15] = test system: LOX IMVI; experiment: Growth inhibition of human LOXIMVI cells at 10 uM after 48 hrs by coulter counter analysis; conditions: read-out: GI; method in brief: as §1
[16] = test system: MDA-MB-435; experiment: Growth inhibition of human MDA-MB-435 cells at 10 uM after 48 hrs by coulter counter analysis; conditions: MDA-MB-435, 48 h, read-out: GI; method in brief: as §1
[17] = test system: SK-MEL-2; experiment: Growth inhibition of human SK-MEL-2 cells at 10 uM after 48 hrs by coulter counter analysis; conditions: SK-MEL-2, 48 h, read-out: GI; method in brief: as §1
[18] = test system: SK-MEL-28; experiment: Growth inhibition of human SK-MEL-28 cells at 10 uM after 48 hrs by coulter counter analysis; conditions: SK-MEL-28, 48 h, read-out: GI; method in brief: as §1
[19] = test system: SK-MEL-5; experiment: Growth inhibition of human SK-MEL-5 cells at 10 uM after 48 hrs by coulter counter analysis; conditions: SK-MEL-5, 48 h, read-out: GI; method in brief: as §1
[20] = test system: OVCAR-3; experiment: Growth inhibition of human OVCAR3 cells at 10 uM after 48 hrs by coulter counter analysis; conditions: OVCAR-3, 48 h, read-out: GI; method in brief: as §1
[21] = test system: OVCAR-4; experiment: Growth inhibition of human OVCAR4 cells at 10 uM after 48 hrs by coulter counter analysis; conditions: OVCAR-4, 48 h, read-out: GI; method in brief: as §1
[22] = test system: OVCAR-5; experiment: Growth inhibition of human OVCAR5 cells at 10 uM after 48 hrs by coulter counter analysis; conditions: OVCAR-5, 48 h, read-out: GI; method in brief: as §1
[23] = test system: OVCAR-8; experiment: Growth inhibition of human OVCAR8 cells at 10 uM after 48 hrs by coulter counter analysis; conditions: OVCAR-8, 48 h, read-out: GI; method in brief: as §1
[24] = Growth inhibition of human NCI-ADR-RES cells at 10 uM after 48 hrs by coulter counter analysis; conditions: read-out: GI; method in brief: as §1
[25] = test system: 786-0; experiment: Growth inhibition of human 786-0 cells at 10 uM after 48 hrs by coulter counter analysis; conditions: 786-0, 48 h, read-out: GI; method in brief: as §1
[26] = test system: A498; experiment: Growth inhibition of human A498 cells at 10 uM after 48 hrs by coulter counter analysis; conditions: A498, 48 h, read-out: GI; method in brief: as §1
[27] = test system: ACHN; experiment: Growth inhibition of human ACHN cells at 10 uM after 48 hrs by coulter counter analysis; conditions: read-out: GI; method in brief: as §1
[28] = test system: CAKI-1; experiment: Growth inhibition of human Caki1 cells at 10 uM after 48 hrs by coulter counter analysis; conditions: CAKI-1, 48 h, read-out: GI; method in brief: as §1
[29] = test system: SN12C; experiment: Growth inhibition of human SN12C cells at 10 uM after 48 hrs by coulter counter analysis; conditions: read-out: GI; method in brief: as §1
[30] = test system: UO-31; experiment: Growth inhibition of human UO31 cells at 10 uM after 48 hrs by coulter counter analysis; conditions: UO-31, 48 h, read-out: GI; method in brief: as §2
[31] = test system: MDA-MB-231; experiment: Growth inhibition of human MDA-MB-231 cells at 10 uM after 48 hrs by coulter counter analysis; conditions: MDA-MB-231, 48 h, read-out: GI; method in brief: as §1
[32] = test system: BT-549; experiment: Growth inhibition of human BT549 cells at 10 uM after 48 hrs by coulter counter analysis; conditions: BT-549, 48 h, read-out: GI; method in brief: as §1
[33] = test system: T47D; experiment: Growth inhibition of human T47D cells at 10 uM after 48 hrs by coulter counter analysis; conditions: read-out: GI; method in brief: as §2
[34] = test system: MDA-MB-468; experiment: Growth inhibition of human MDA-MB-468 cells at 10 uM after 48 hrs by coulter counter analysis; conditions: MDA-MB-468, 48 h, read-out: GI; method in brief: as §1

Structure (SMILES) | inhibition of growth at 10 µM [1] [%] | inhibition of growth at 10 µM [2] [%] | inhibition of growth at 10 µM [3] [%] | inhibition of growth at 10 µM [4] [%] | inhibition of growth at 10 µM [5] [%] | inhibition of growth at 10 µM [6] [%] | inhibition of growth at 10 µM [7] [%] | inhibition of growth at 10 µM [8] [%] | inhibition of growth at 10 µM [9] [%] | inhibition of growth at 10 µM [10] [%] | inhibition of growth at 10 µM [11] [%] | inhibition of growth at 10 µM [12] [%] | inhibition of growth at 10 µM [13] [%] | inhibition of growth at 10 µM [14] [%] | inhibition of growth at 10 µM [15] [%] | inhibition of growth at 10 µM [16] [%] | inhibition of growth at 10 µM [17] [%] | inhibition of growth at 10 µM [18] [%] | inhibition of growth at 10 µM [19] [%] | inhibition of growth at 10 µM [20] [%] | also measured
CCOC(=O)c1sc(NC(=O)C(C)N2CCOCC2)nc1C (stereo not drawn) | < 10 | < 10 | < 10 | < 10 | < 10 | < 10 | < 10 | < 10 | < 10 | < 10 | < 10 | < 10 | < 10 | 24.4 | < 10 | < 10 | < 10 | < 10 | < 10 | < 10 | inhibition of growth at 10 µM [21]: < 10%; inhibition of growth at 10 µM [22]: < 10%; inhibition of growth at 10 µM [23]: < 10%; inhibition of growth at 10 µM [24]: < 10%; inhibition of growth at 10 µM [25]: < 10%; inhibition of growth at 10 µM [26]: < 10%; inhibition of growth at 10 µM [27]: < 10%; inhibition of growth at 10 µM [28]: < 10%; inhibition of growth at 10 µM [29]: < 10%; inhibition of growth at 10 µM [30]: 14.2%; inhibition of growth at 10 µM [31]: < 10%; inhibition of growth at 10 µM [32]: < 10%; inhibition of growth at 10 µM [33]: < 10%; inhibition of growth at 10 µM [34]: < 10%
CCOC(=O)c1sc(NC(=O)C(C)N2CCN(C)CC2)nc1C (stereo not drawn) | < 10 | < 10 | < 10 | < 10 | < 10 | < 10 | < 10 | < 10 | < 10 | < 10 | < 10 | < 10 | < 10 | < 10 | < 10 | < 10 | < 10 | < 10 | < 10 | < 10 | inhibition of growth at 10 µM [21]: < 10%; inhibition of growth at 10 µM [22]: < 10%; inhibition of growth at 10 µM [23]: < 10%; inhibition of growth at 10 µM [24]: < 10%; inhibition of growth at 10 µM [25]: < 10%; inhibition of growth at 10 µM [26]: < 10%; inhibition of growth at 10 µM [27]: < 10%; inhibition of growth at 10 µM [28]: < 10%; inhibition of growth at 10 µM [29]: < 10%; inhibition of growth at 10 µM [30]: 13.1%; inhibition of growth at 10 µM [31]: < 10%; inhibition of growth at 10 µM [32]: < 10%; inhibition of growth at 10 µM [33]: < 10%; inhibition of growth at 10 µM [34]: < 10%
